From ChEMBL document CHEMBL5724801, “EUbOPEN Chemogenomics Library - Multiplex” (2024)
Where “and” joins values, the source holds several entries; their conditions need not be identical. Identical values can stand only once.

How the values were obtained:
HEK-293T = experiment: Multiplex assay against HEK293T; format: toxicity, cell-based; settings: human
Outline: (§1)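 With compound added, live cells were imaged on a CQ1 microscope at 37°C and 5% CO2; staining with Hoechst33342, BioTracker Green Microtubule Cytoskeleton Dye, MitoTracker Red and Annexin V Alexa Fluor 680 had been done at seeding. The CellPathfinder machine-learning gating scheme split cells into Hoechst high-intensity objects or normal cells, normal cells into healthy, pyknosed or fragmented nuclei, and pyknosed cells into mitotic or apoptotic. The tubulin, mitochondrial-mass and membrane-permeability phenotypes are per cents of healthy-nucleus cells.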

Fibroblast = experiment: Multiplex assay against human fibroblast; format: toxicity, cell-based; outline: as §1
[1] = 24 h, 10 µM, compound concentration 10 uM
[2] = 48 h, 1 µM, compound concentration 1 uM
[3] = 48 h, 10 µM, compound concentration 10 uM
[4] = 12 h, 1 µM, compound concentration 1 uM
[5] = 12 h, 10 µM, compound concentration 10 uM
[6] = 24 h, 1 µM, compound concentration 1 uM

## Nc1nc(CC(=O)Nc2ccc(CCNC[C@H](O)c3ccccc3)cc2)cs1 [MIRABEGRON]
HEK-293T; [1]
  Population Apoptotic (%): 31% and 35%
  Population Fragmented Nuclei (%): 8% and 9%
  Population Healthy Nuclei (%): 77% and 82%
  Population Hoechst High Intensity Objects (%): 4% and 5%
  Population Membrane Permeable-Phenotype (%): 0%
  Population Mitochondria Different-Phenotype (%): 32% and 49%
  Population Mitotic Cells (%): 68% and 64%
  Population Normal (%): 95% and 94%
  Population Pyknosed Nuclei (%): 13% and 7%
  Population Tubulin-Different-Phenotype (%): 23%
  Total Cell Count: 552 and 524
HEK-293T; [2]
  Population Apoptotic (%): 18% and 28%
  Population Fragmented Nuclei (%): 13% and 17%
  Population Healthy Nuclei (%): 80% and 76%
  Population Hoechst High Intensity Objects (%): 1% and 0%
  Population Membrane Permeable-Phenotype (%): 1%
  Population Mitochondria Different-Phenotype (%): 14% and 21%
  Population Mitotic Cells (%): 81% and 71%
  Population Normal (%): 98% and 99%
  Population Pyknosed Nuclei (%): 5%
  Population Tubulin-Different-Phenotype (%): 10%
  Total Cell Count: 1141 and 662
HEK-293T; [3]
  Population Apoptotic (%): 26% and 28%
  Population Fragmented Nuclei (%): 12%
  Population Healthy Nuclei (%): 78% and 80%
  Population Hoechst High Intensity Objects (%): 3% and 2%
  Population Membrane Permeable-Phenotype (%): 0%
  Population Mitochondria Different-Phenotype (%): 25% and 30%
  Population Mitotic Cells (%): 73% and 71%
  Population Normal (%): 96% and 97%
  Population Pyknosed Nuclei (%): 8% and 6%
  Population Tubulin-Different-Phenotype (%): 16% and 15%
  Total Cell Count: 818 and 750
Fibroblast; [4]
  Population Apoptotic (%): 53% and 31%
  Population Fragmented Nuclei (%): 19% and 27%
  Population Healthy Nuclei (%): 62% and 52%
  Population Hoechst High Intensity Objects (%): 5% and 4%
  Population Membrane Permeable-Phenotype (%): 0% and 9%
  Population Mitochondria Different-Phenotype (%): 6% and 12%
  Population Mitotic Cells (%): 46% and 68%
  Population Normal (%): 94% and 95%
  Population Pyknosed Nuclei (%): 18% and 19%
  Population Tubulin-Different-Phenotype (%): 25% and 46%
  Total Cell Count: 164 and 189
Fibroblast; [5]
  Population Apoptotic (%): 46% and 30%
  Population Fragmented Nuclei (%): 15% and 31%
  Population Healthy Nuclei (%): 75% and 41%
  Population Hoechst High Intensity Objects (%): 3% and 5%
  Population Membrane Permeable-Phenotype (%): 0% and 1%
  Population Mitochondria Different-Phenotype (%): 4% and 3%
  Population Mitotic Cells (%): 53% and 69%
  Population Normal (%): 96% and 94%
  Population Pyknosed Nuclei (%): 9% and 27%
  Population Tubulin-Different-Phenotype (%): 19% and 45%
  Total Cell Count: 171 and 137
Fibroblast; [6]
  Population Apoptotic (%): 59% and 58%
  Population Fragmented Nuclei (%): 17% and 27%
  Population Healthy Nuclei (%): 64% and 57%
  Population Hoechst High Intensity Objects (%): 5%
  Population Membrane Permeable-Phenotype (%): 1% and 9%
  Population Mitochondria Different-Phenotype (%): 4% and 7%
  Population Mitotic Cells (%): 40% and 41%
  Population Normal (%): 94%
  Population Pyknosed Nuclei (%): 18% and 14%
  Population Tubulin-Different-Phenotype (%): 28% and 45%
  Total Cell Count: 156 and 179
Fibroblast; [1]
  Population Apoptotic (%): 53% and 55%
  Population Fragmented Nuclei (%): 15% and 29%
  Population Healthy Nuclei (%): 75% and 48%
  Population Hoechst High Intensity Objects (%): 2% and 4%
  Population Membrane Permeable-Phenotype (%): 0% and 4%
  Population Mitochondria Different-Phenotype (%): 4% and 6%
  Population Mitotic Cells (%): 46% and 44%
  Population Normal (%): 97% and 95%
  Population Pyknosed Nuclei (%): 8% and 21%
  Population Tubulin-Different-Phenotype (%): 24% and 44%
  Total Cell Count: 181 and 131
Fibroblast; [2]
  Population Apoptotic (%): 76% and 50%
  Population Fragmented Nuclei (%): 23% and 40%
  Population Healthy Nuclei (%): 60% and 52%
  Population Hoechst High Intensity Objects (%): 7% and 2%
  Population Membrane Permeable-Phenotype (%): 2% and 4%
  Population Mitochondria Different-Phenotype (%): 6% and 10%
  Population Mitotic Cells (%): 23% and 50%
  Population Normal (%): 92% and 97%
  Population Pyknosed Nuclei (%): 15% and 7%
  Population Tubulin-Different-Phenotype (%): 28% and 32%
  Total Cell Count: 176 and 195
Fibroblast; [3]
  Population Apoptotic (%): 64% and 75%
  Population Fragmented Nuclei (%): 18% and 39%
  Population Healthy Nuclei (%): 74% and 48%
  Population Hoechst High Intensity Objects (%): 4% and 3%
  Population Membrane Permeable-Phenotype (%): 0% and 6%
  Population Mitochondria Different-Phenotype (%): 4% and 6%
  Population Mitotic Cells (%): 35% and 25%
  Population Normal (%): 95% and 96%
  Population Pyknosed Nuclei (%): 7% and 12%
  Population Tubulin-Different-Phenotype (%): 21% and 51%
  Total Cell Count: 194 and 132
